The values that follow come from ChEMBL document CHEMBL5120943, “Discovery of Novel Pyrazolopyrimidines as Potent, Selective, and Orally Bioavailable Inhibitors of ALK2” (ACS Med Chem Lett, 2022).

Some results are limits rather than exact numbers.

One data set addresses T1, Hepcidin (Homo sapiens, UniProt P81172).
T1 sequence (P81172 whole entry): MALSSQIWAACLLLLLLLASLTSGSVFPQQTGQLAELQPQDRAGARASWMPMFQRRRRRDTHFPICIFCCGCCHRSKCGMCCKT
Nature of the data set: Inhibition of Hepcidin in human Huh-7 cells assessed as inhibition of BMP-7 induced hepcidin production incubated for 16 to 24 hrs by ELISA method. The data set is classed as cell-based. A digest of the protocol:
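Huh7 liver cells were stimulated with BMP7. Inhibition of secreted hepcidin was measured and an IC50 was derived.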
For orientation: In an ELISA, binding on a coated surface is turned into a signal by an enzyme label.

Data set [1] deals with T2, Activin receptor type-1 (Homo sapiens, UniProt Q04771).
T2 sequence (Q04771 whole entry): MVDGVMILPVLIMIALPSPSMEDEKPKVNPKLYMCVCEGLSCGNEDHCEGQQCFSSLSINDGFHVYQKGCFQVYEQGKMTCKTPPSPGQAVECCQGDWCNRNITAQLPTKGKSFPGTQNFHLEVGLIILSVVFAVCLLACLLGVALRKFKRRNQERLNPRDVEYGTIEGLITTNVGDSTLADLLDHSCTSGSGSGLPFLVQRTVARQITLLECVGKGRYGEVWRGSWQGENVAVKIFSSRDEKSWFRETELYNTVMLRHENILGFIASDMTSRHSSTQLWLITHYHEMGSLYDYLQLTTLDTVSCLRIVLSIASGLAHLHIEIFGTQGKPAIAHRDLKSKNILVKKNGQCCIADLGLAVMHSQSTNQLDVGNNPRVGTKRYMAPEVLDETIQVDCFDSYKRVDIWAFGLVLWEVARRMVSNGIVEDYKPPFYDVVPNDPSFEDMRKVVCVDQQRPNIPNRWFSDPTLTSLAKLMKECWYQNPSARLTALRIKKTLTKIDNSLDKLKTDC
Nature of the data set: Inhibition of human recombinant N-terminal GST tagged ALK2 (147 to end residues) expressed in baculovirus infected in Sf9 cells assessed as loss of peptide phosphorylation activity using peptide substrate in presence of ATP and measured after 3 hrs by HTRF assay. A digest of the protocol:
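HTRF activity assay measuring loss of ALK2 phosphorylation of a peptide substrate. IC50 values were determined.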
For orientation: TR-FRET usually uses a lanthanide donor and a delayed reading to cut background.

The target in data set [2] is T2, Activin receptor type-1. Briefly: Inhibition of ALK2 in human HeLa cells assessed as reduction in BMP-7 induced SMAD1 phosphorylation incubated for 1 hr followed BMP-7 stimulation for 30 mins by HTRF assay. The data set is classed as cell-based. A digest of the protocol: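 HeLa cells were stimulated with BMP7. Inhibition of BMP7-induced SMAD1 phosphorylation was read by HTRF and an IC50 was derived.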

Data set [3] in a line: Cmax in Sprague-Dawley rat at 3 mg/kg, po measured upto 24 hrs post dose by LC/MS/MS analysis. Format: ADME, organism-based. Details: dose 3 mg/kg, time < 24 hrs, route po. To be noted: in vivo.
Data set [4] can be described thus: Apparent permeability across apical to basolateral side in human Caco-2 cells at 50 uM incubated for 120 mins by LC/MS/MS analysis. On the technique in general: Caco-2 monolayers are a common model of the intestinal barrier.
The nature of data set [5]: Oral bioavailability in Sprague-Dawley rat at 3 mg/kg measured upto 24 hrs post dose by LC/MS/MS analysis. The data set is classed as ADME, organism-based. To be noted: in vivo.
Data set [6] in a line: AUC infinity in Sprague-Dawley rat at 3 mg/kg, po measured upto 24 hrs post dose by LC/MS/MS analysis. Format: ADME, organism-based. To be noted: in vivo. More on the design: time < 24 hrs, dose 3 mg/kg, route po.
A short description of data set [7]: Metabolic stability in human liver microsomes assessed as intrinsic clearance at 1uM and measured upto 30 mins in presence of NADPH by LC/MS analysis. Format: ADME, Microsome. The settings on record: read-out: CLH (converted).
Data set [8] is described as follows: Half life in Sprague-Dawley rat at 3 mg/kg, po or 1 mg/kg, iv measured upto 24 hrs post dose by LC/MS/MS analysis. Format: ADME, organism-based. The settings on record: in vivo.
Data set [9] can be described thus: Volume of distribution at steady state in Sprague-Dawley rat at 3 mg/kg, po or 1 mg/kg, iv measured upto 24 hrs post dose by LC/MS/MS analysis. Format: ADME, organism-based. The settings on record: in vivo.
The nature of data set [10]: Protein binding in human plasma assessed as free fraction measured after 2 hrs by LC-MS/MS analysis. Format: ADME, cell-free.

Turning to `COC(=O)N1C[C@@H](C)N(c2ncc3[nH]nc(-c4ccc(N5CCN(C)CC5)nc4)c3n2)[C@@H](C)C1`, the IC50 at Hepcidin was found to be 58 nM.
As to `C[C@@H]1CN(c2ccc(-c3n[nH]c4cnc(N5CCCCC5)nc34)cn2)CCN1`, the half-maximal inhibitory concentration (IC50) on Activin receptor type-1 [1] was determined as 8.1 nM.
Turning to `CC1CCCCN1c1ncc2[nH]nc(-c3ccc(N4CCN[C@H](C)C4)nc3)c2n1` (stereo partly specified), the IC50 at Activin receptor type-1 [1] is 8.1 nM.
Take `C[C@@H]1CN(c2ccc(-c3n[nH]c4cnc(N5[C@H](C)CN(C(=O)N(C)C)C[C@@H]5C)nc34)cn2)CCN1`: the IC50 at Activin receptor type-1 [2] is 350 nM; at Activin receptor type-1 [1] it was 6.4 nM.
As to `COC(=O)N1C[C@@H](C)N(c2ncc3[nH]nc(-c4ccc(N5CCN[C@H](C)C5)nc4)c3n2)[C@@H](C)C1`, the results for the half-maximal inhibitory concentration (IC50) at Activin receptor type-1 [2], on Activin receptor type-1 [1] and at Hepcidin were 27 nM, 0.85 nM and 7.3 nM, respectively. In data set [3], this compound displayed a peak concentration (Cmax) of 75 nM. Also, the Papp A→B at 2 h, 50 µM in [4] worked out at 0.6 ×10⁻⁶ cm/s. The bioavailability in data set [5] was found to be 49%. This compound gave an AUC(0-inf) in [6] of 0.441 µM·h. The CLint scaled at 1 µM in [7] is 15 mL/min/kg. In addition, the half-life in data set [8] was 3.1 h. Moreover, the Vdss in data set [9] came to 21.9 L/kg. Also, the unbound share (fraction unbound) at 2 h in data set [10] worked out at 0.099.
Consider `C[C@@H]1CN(c2ccc(-c3n[nH]c4cnc(N5[C@H](C)CCC[C@@H]5C)nc34)cn2)CCN1`, for which the values for the IC50 on Activin receptor type-1 [2] and at Activin receptor type-1 [1] were 384 nM and 2.5 nM, respectively.
On to `C[C@@H]1CN(c2ccc(-c3n[nH]c4ccc(N5CCCCC5)nc34)cn2)CCN1`, for which the figures for the half-inhibitory concentration (IC50) at Activin receptor type-1 [2] and on Activin receptor type-1 [1] were more than 3000 nM and 95 nM, respectively.
`C[C@@H]1CN(c2ccc(-c3n[nH]c4cnc(N5[C@H](C)CNC[C@@H]5C)nc34)cn2)CCN1`: at Activin receptor type-1 [1], the IC50 is 793 nM.

By IC50 is commonly meant the concentration that gives 50% inhibition. The term Cmax denotes the peak of the concentration-time curve. A word on the Papp A→B: it is how fast a substance crosses the layer from the apical side. In general, bioavailability refers to the share of a dose that reaches the circulation, judged against a reference dose that is usually intravenous. The low end stands for poor availability, the high end for good availability. The term AUC(0-inf) denotes the area under the concentration-time curve extrapolated to infinity. By half-life is commonly meant the time needed for the level to fall by half in the phase considered. A lower half-life goes with fast loss. Usually fraction unbound stands for free concentration divided by total concentration.
